Assay outcomes (PubChem BioAssay)
HTRA1 inhibitor – inhibitors of human serine peptidase HTRA1; Q92743; recombinant HTRA1, FP-rhodamine activity-based probe, fluorescence polarization; inhibition, % at 5.96 µM; 340,000 compounds, 0.5% hits; AID 504803; in the data active = inhibition above about 36%;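 also: 0% = enzyme with DMSO and 100% = wells lacking enzyme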
Target sequence (Q92743 whole entry, looked up): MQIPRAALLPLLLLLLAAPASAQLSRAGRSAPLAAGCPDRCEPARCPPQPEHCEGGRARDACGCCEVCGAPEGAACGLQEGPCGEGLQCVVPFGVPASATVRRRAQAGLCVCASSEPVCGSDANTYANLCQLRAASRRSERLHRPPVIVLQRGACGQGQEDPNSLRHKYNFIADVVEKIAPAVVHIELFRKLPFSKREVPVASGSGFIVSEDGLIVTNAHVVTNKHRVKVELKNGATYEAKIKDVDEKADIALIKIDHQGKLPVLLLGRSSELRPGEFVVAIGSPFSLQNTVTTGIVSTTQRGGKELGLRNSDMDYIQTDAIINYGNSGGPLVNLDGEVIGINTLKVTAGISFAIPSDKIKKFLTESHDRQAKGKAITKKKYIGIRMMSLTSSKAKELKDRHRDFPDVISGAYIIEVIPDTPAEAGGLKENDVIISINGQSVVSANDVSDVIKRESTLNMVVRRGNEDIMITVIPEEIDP
ABHD4 inh – ABHD4 (mouse) inhibition, primary FP screen. purified mABHD4, FP-Rh probe fluorescence polarization. 370,000 compounds, 0.54% hits. inhibition, % at 8.92 µM. Q8VD66;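 active = inhibition exceeding the mean over every tested compound plus 3 SD, cut at about 30% in these data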;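 also: 0% = plate median of compound wells and 100% = S159A mutant with DMSO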
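System: mouse ABHD4 enzyme, wild type / Medium: HEPES pH 7.0, NaCl, Pluronic buffer / Reagent: FP-Rh activity-based fluorescent probe / Control set: S159A mutant high control, sample median low control / Detection: fluorescence polarization with parallel and perpendicular emission, 525/598 nm / Schedule: 45 min + 60 min at 25 °C / Compound dosing: 8.92 µM, single dose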
SIAE primary – inhibitors of human sialic acid acetylesterase SIAE; 370,000 compounds, 0.69% hits; Q9HAT2; inhibition, % at 9.66 µM; SIAE FP-Rh probe binding, fluorescence polarization;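 active = inhibition above a cutoff: mean of compounds within the control limits plus 3 SD of those, cut at about 17% in these data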;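 also: 0% = plate median of compound wells and 100% = probe without SIAE protein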
RBBP9 inhibitor – blocks human serine hydrolase RBBP9; 220,000 compounds, 0.2% hits; O75884; recombinant RBBP9, FP-Rh probe fluorescence polarization; inhibition, % at 7.94 µM;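 active = inhibition above the campaign mean of all tested compounds plus 3 SD, cut at about 14% in these data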;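 also: plate controls were DMSO wells with RBBP9 for no effect and wells lacking RBBP9 protein for full effect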
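Measured by: FP readout at 525/598 nm; material: recombinant human RBBP9; also added: Serine-hydrolase probe FP-Rh, 375 nM pre-mixing; medium: Tris buffer pH 8.0, NaCl, Pluronic; replication: one well per compound; doses: one concentration, 7.94 µM nominal, 0.794% DMSO; timing: preincubation 30 min plus labeling 45 min at 25 °C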
SIAE confirm – confirmation of human SIAE inhibitors; shares compounds with SIAE primary; SIAE FP-Rh activity-based probe, fluorescence polarization; inhibition, % at 9.66 µM; 2,300 compounds, 13% hits;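 active = mean inhibition of the replicates above the hit cutoff set in the primary screen, cut at about 17% in these data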;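 also: 0% = SIAE with DMSO and probe and 100% = probe without SIAE; inhibitors lower polarization as more probe stays unbound to SIAE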
The depositor's hits bear a star; . = no result given; ! = a repeat was not active. Rows were chosen to be rich in hits. Some 1.4% of all compounds tested hit in one or more screens of this group.

SMILES	HTRA1 inhibitor	ABHD4 inh	SIAE primary	RBBP9 inhibitor	SIAE confirm
COc1ccc(OC)c(-c2nnc3n2N=C(c2ccc(OC(F)F)c(OCC4CC4)c2)CS3)c1	-122	-20	-20	.	.
O=C(/C=C/c1ccccc1)N1CCN(CC(O)COc2ccccc2)CC1 (configuration not stated)	-8	2	19*	-2	0
NC(=O)c1ncn([C@@H]2O[C@H](C(=O)N[C@H](Cc3ccccc3)C(=O)N3CCN(CC(=O)Nc4ccccn4)CC3)[C@@H](O)[C@H]2O)n1	.	5	44*	.	39*
Fc1ccc2nc(Nc3nc4cc5c(cc4s3)OCO5)sc2c1	0	7	25*	0	8
CCOC(=O)C=Nc1c(N)n(C)c(=O)n(C)c1=O	-9	0	0	7	.
CCn1nc(NS(=O)(=O)c2ccc(NC(C)=O)cc2)c2cc3cccc(C)c3nc21	6	8	18*	.	-3
Cc1ccc(C)n1-c1nnc(N2CCC(C(=O)NCCCN3CCN(C)CC3)CC2)s1	0	-2	6	.	.
CCCCCCCCN1C(=O)[C@@H](CC(=O)N2CCCC2)C[C@@]2(C(=O)OC)C1=C[C@H](C(C)C)O[C@@H]2C1CC1	.	-6	-2	.	.
CCCOc1nnnn1-c1ccccc1	9	-5	11	1	.
CN1C(=O)c2cc(NS(=O)(=O)c3ccc(F)cc3)ccc2OC[C@H]2O[C@@H](CC(=O)NCC(F)(F)F)CC[C@@H]21	.	12	-3	.	.
Nc1cccc2c3c(oc12)CCCC3	23	6	18*	.	4
Cc1ccc(Cn2nnc3c2-c2ccccc2S(=O)(=O)N(C)C3)cc1	.	2	3	.	.
COc1ccc(/C=C2\N=C3CCCCCN3C2=O)cc1OC	11	-2	110*	-10	5
Cc1c(C(=O)N2CCCCC2)c(S(=O)(=O)N(C)Cc2ccco2)c(C)n1C	11	-5	0	.	.
c1ccc(-c2nc3ccccc3[nH]2)nc1	21	6	-8	-2	.
COc1cc(/C=N/Nc2nc3ccccc3s2)ccc1OC(=O)c1ccccc1F	-2	5	21*	3	-11
COC(=O)C1CCN(C(=O)COC(=O)c2ccc(OC)c(S(=O)(=O)N3CCCc4ccccc43)c2)CC1	-5	5	21*	4	-3
CC(C)NC(=O)C1(C)Cc2c(-c3ccc(N(C)C)cc3)ccnc2O1 (configuration not stated)	.	1	3	.	.
C=CCn1c(C)cc(-c2csc(NCC)n2)c1C	30	21	8	-4	.
COc1cc(/C=N/Nc2nc3ccccc3[nH]2)ccc1O	14	22	18*	7	0
Cn1cc(S(=O)(=O)N2CCN(c3ccccc3)CC2)c(=O)n(C)c1=O	3	10	60*	-2	2
COc1ccc(OCC(=O)Nc2cc(S(=O)(=O)N3CCCC3)ccc2OCC(F)(F)F)cc1	-4	2	40*	.	-1
CC(C)C[C@@H](CN1CCC[C@H]1CN1C(=O)C(=O)NC[C@@H]1Cc1ccc(O)cc1)N1C[C@H](Cc2ccccc2)N(CCc2ccccc2)C(=O)C1=O	.	9	2	.	.
COc1cccc(NC(=S)Nc2ccc(F)cc2)c1	1	-5	6	.	.
O=C(NCc1cccs1)c1cccc(Nc2nc3ccc(Br)cc3[nH]2)c1	7	14	43*	-8	22*
SMILES	HTRA1 inhibitor	ABHD4 inh	SIAE primary	RBBP9 inhibitor	SIAE confirm
Cc1cc(N2CC(C(=O)NCc3cccs3)CC2=O)ccc1C(C)C (configuration not stated)	-2	0	18*	3	2
CCn1c(SCC(=O)Nc2cccc(C)c2)nc2ccccc2c1=O	-6	-5	-7	.	.
C/C(=N\N=c1/sc2ccccc2n1C)c1ccc(N2CCOCC2)cc1	7	6	19*	-3	6
O=c1c(-c2ccco2)[n+]([O-])c2ccccc2n1OCc1c(F)cccc1F	9	11	1	5	.
COCC(=O)NCc1ccc2c(c1)cc(C)n2C	-2	18	-1	-7	.
Cc1ccc(NC(=O)c2ccc3nc(N4CCOCC4)sc3c2)c(Cl)c1	0	-4	-22	.	.
COc1ccc(CN(C)C(=O)c2cccc(NC(=O)CC3SC(N4CCCCC4)=NC3=O)c2)c(OC)c1 (configuration not stated)	-2	4	-1	.	.
OC1C2CN3CCN(C2)CC1(Cc1ccccc1)C3 (configuration not stated)	2	4	21*	-4	-2
CN(C)CCN(C(=O)C1CCN(S(=O)(=O)c2cccs2)CC1)c1nc2c(F)cccc2s1	0	4	19*	.	-1
CC(=O)NNc1cc(N2CCOCC2)nc(N2CCOCC2)n1	7	10	25*	1	0
Nc1cccc2c1CN(C1CCC(=O)NC1=O)C2=O (configuration not stated)	.	2	3	.	.
COC(=O)[C@]12C[C@H](CC(=O)NCc3ccc(C)o3)C(=O)N(CCC3=CCCCC3)C1=C[C@H](C(C)C)O[C@@H]2C1CC1	.	6	4	.	.
Cc1ccc(S(=O)(=O)N2CC(O)C[C@H]2C(=O)OCC(=O)N2CCN(c3ccc(F)cc3)CC2)cc1C (some centres not stated)	2	3	2	.	.
O=[N+]([O-])c1cccc(-c2csc(N/N=C/c3cccc(O)c3)n2)c1	4	8	27*	-6	0
Cc1cc(N2CCNC[C@H]2C)ccc1N1CCN(Cc2ccccc2)[C@H](C)C1	.	5	6	.	.
COc1ccccc1C(=O)N1CCC(Oc2cccnc2)CC1	.	5	1	.	.
CCOC(=O)C1=C(C)Nc2ccc(C)cc2S1	6	3	9	7	.
c1ccc([C@H]2CNCCN2CCc2cccc3ccccc23)cc1	-3	13	23*	.	4
O=C(Nc1ccc(F)cc1)OCc1cn(Cc2ccc(Cl)cc2)nn1	.	-12	-2	.	.
COc1ccc(/C(C)=N/NC(=S)NCCc2ccccc2)c(O)c1	21	8	25*	.	24*
COc1ccc(-n2nnc3c(=O)n(CC(=O)Nc4cc(C)on4)cnc32)cc1OC	4	0	24*	-5	-1
COc1cc(-c2nc3ccccn3c2/N=C/c2cc(OC)c(OC)c(OC)c2)ccc1O	-4	6	28*	-7	16
CCNC(=S)NNC(=O)c1cc(-c2cccc(OC)c2)nc2ccccc12	1	11	22*	-6	1
